The source made the active and inactive calls. The calls are words filed in the database; no cut-off is given here.
Tests used:
[1] = system: KYSE-410; assay: Antiproliferative activity against human KYSE410 cells after 72 hrs by MTT assay; assay type: functional, cell-based; details: KYSE-410, 72 h
How it was run: (§1)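 Cells grown as monolayers at 37 °C, 5% CO2, mycoplasma-checked, in exponential phase. Cells seeded in 96-well plates, 24 h attachment, then compound added for 72 h. MTT 0.3 mg/mL for 3 h at 37 °C, DMSO solubilization, absorbance at 570 nm. Inhibition = (1 − A/C) × 100%. IC50 from log(concentration) vs % inhibition plot; triplicate wells, SD from ≥3 independent experiments.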

[2] = system: KYSE-70 cell line; assay: Antiproliferative activity against human KYSE-70 cells after 72 hrs by MTT assay; assay type: functional, cell-based; details: KYSE-70, 72 h; how it was run: as §1
[3] = system: KYSE-410; assay: Cell cycle arrest in human KYSE410 cells assessed as accumulation at S phase at 5 uM after 24 to 48 hrs by propidium iodide staining based flow cytometry (reference value: 22.3%); assay type: functional
[4] = system: SK-OV-3; assay: Antiproliferative activity against human SKOV3 cells after 72 hrs by MTT assay; assay type: functional, cell-based; details: SK-OV-3, 72 h; how it was run: as §1
[5] = system: KYSE-410; assay: Cell cycle arrest in human KYSE410 cells assessed as accumulation at S phase at 1 uM after 24 to 48 hrs by propidium iodide staining based flow cytometry (reference value: 22.3%); assay type: functional
[6] = system: KYSE-410; assay: Cell cycle arrest in human KYSE410 cells assessed as accumulation at G2 phase at 1 uM after 24 to 48 hrs by propidium iodide staining based flow cytometry (reference value: 12.2%); assay type: functional
[7] = system: KYSE-410; assay: Cell cycle arrest in human KYSE410 cells assessed as accumulation at G2 phase at 5 uM after 24 to 48 hrs by propidium iodide staining based flow cytometry (reference value: 12.2%); assay type: functional
[8] = system: KYSE-410; assay: Cell cycle arrest in human KYSE410 cells assessed as accumulation at G1 phase at 5 uM after 24 to 48 hrs by propidium iodide staining based flow cytometry (reference value: 65.4%); assay type: functional
[9] = system: MIA PaCa-2; assay: Antiproliferative activity against human MIAPaCa2 cells after 72 hrs by MTT assay; assay type: functional, cell-based; details: MIA PaCa-2, 72 h; how it was run: as §1
[10] = system: OVCAR-8; assay: Antiproliferative activity against human OVCAR8 cells after 72 hrs by MTT assay; assay type: functional, cell-based; details: OVCAR-8, 72 h; how it was run: as §1
[11] = system: KYSE-410; assay: Cell cycle arrest in human KYSE410 cells assessed as accumulation at G1 phase at 1 uM after 24 to 48 hrs by propidium iodide staining based flow cytometry (reference value: 65.4%); assay type: functional
[12] = system: KYSE-70 cell line; assay: Inhibition of colony formation in human KYSE-70 cells at 0.4 to 30 uM after 7 days by crystal violet staining based assay; assay type: functional, cell-based
How it was run: (§2)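 Seeding at 250 cells/well in 96-well plates, attached 24 h, then serial compound dilutions added at 37 °C. Culture continued 7 days until colonies formed. Colonies washed, stained with 2% crystal violet for 1 h, then rinsed thoroughly with water.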

[13] = system: KYSE-410; assay: Inhibition of colony formation in human KYSE410 cells at 0.4 to 30 uM after 7 days by crystal violet staining based assay; assay type: functional, cell-based; how it was run: as §2

Compound	IC50 [1] [µM]	IC50 [2] [µM]	also measured
O=C(Nc1cc(F)ccc1F)c1cc(=O)[nH]c2cc(Br)ccc12	> 20	> 20	–
COc1ccccc1NC(=O)c1cc(=O)[nH]c2cc(Br)ccc12	> 20	> 20	–
O=C(Nc1cccc(F)c1)c1cc(=O)[nH]c2cc(-c3ccsc3)ccc12	4.3	5.1	Activity [3]: 22.4%; IC50 [4]: 6.7 µM; Activity [5]: 21.7%; Activity [6]: 14.7%; Activity [7]: 54.9%; Activity [8]: 22.6%; IC50 [9]: 4.5 µM; IC50 [10]: 13.4 µM; Activity [11]: 63.6%
COc1ccc2c(C(=O)Nc3cc(F)cc(F)c3)cc(=O)[nH]c2c1	> 20	> 20	–
CC(C)(C)c1ccc(NC(=O)c2cc(=O)[nH]c3cc(Br)ccc23)cc1	> 20	> 20	inhibition [12]: inactive; inhibition [13]: inactive
O=C(Nc1cccc(F)c1)c1cc(=O)[nH]c2cc(-c3ccccc3)ccc12	> 20	> 20	–
O=C(Nc1ccc(F)cc1)c1cc(=O)[nH]c2cc(Br)ccc12	> 20	> 20	–
O=C(Nc1cccc(F)c1)c1cc(=O)[nH]c2cc(-c3cccc(F)c3)ccc12	10.9	12	–
COc1ccc(-c2ccc3c(C(=O)Nc4cccc(F)c4)cc(=O)[nH]c3c2)cc1	18	> 20	–
O=C(Nc1cccc(F)c1)c1cc(=O)n(Cc2ccccc2)c2cc(Br)ccc12	> 20	> 20	–
Nc1ccc(-c2ccc3c(C(=O)Nc4cccc(F)c4)cc(=O)[nH]c3c2)cc1	> 20	> 20	–
O=C(Nc1ccc(OC(F)(F)F)cc1)c1cc(=O)[nH]c2cc(Br)ccc12	> 20	> 20	–
O=C(Nc1cc(F)cc(F)c1)c1cc(=O)[nH]c2cc(Cl)ccc12	11	9	–
COc1ccc(NC(=O)c2cc(=O)[nH]c3cc(Br)ccc23)cc1	> 20	> 20	–
O=C(Nc1cc(F)c(F)c(F)c1)c1cc(=O)[nH]c2cc(Br)ccc12	> 20	> 20	–
O=C(c1ccnc2cc(Br)ccc12)N1CCCCC1	> 20	> 20	–
CC(C)(C)c1ccc(-c2ccc3c(C(=O)Nc4cccc(F)c4)cc(=O)[nH]c3c2)cc1	> 20	> 20	–
O=C(Nc1ccccn1)c1cc(=O)[nH]c2cc(Br)ccc12	9.8	11	Activity [3]: 19.5%; IC50 [4]: > 20 µM; Activity [5]: 18.5%; Activity [6]: 10.8%; Activity [7]: 18.5%; Activity [8]: 62.1%; IC50 [9]: 21.3 µM; IC50 [10]: > 20 µM; Activity [11]: 70.8%
COc1ccc(OC)c(NC(=O)c2cc(=O)[nH]c3cc(Br)ccc23)c1	> 20	> 20	–
O=C(Nc1cccc(F)c1)c1cc(=O)[nH]c2cc(C3=CCOCC3)ccc12	12.1	10.5	IC50 [4]: 13.3 µM; IC50 [9]: 8.8 µM; IC50 [10]: 21.8 µM
O=C(Nc1cccc(F)c1)c1cc(=O)[nH]c2cc(-c3ccc(F)c(CO)c3)ccc12	> 20	> 20	–
O=C(Nc1cccc(Cl)c1)c1cc(=O)[nH]c2cc(Br)ccc12	> 20	> 20	–
O=C(Nc1cccc(F)c1)c1cc(=O)[nH]c2cc(F)ccc12	> 20	> 20	–
O=C(Nc1cccc(OC(F)(F)F)c1)c1cc(=O)[nH]c2cc(Br)ccc12	14	> 20	–
O=C(Nc1ccc(C(F)(F)F)cc1)c1cc(=O)[nH]c2cc(Br)ccc12	> 20	> 20	–
O=C(c1cc(=O)[nH]c2cc(Br)ccc12)N1CCCCC1	> 20	> 20	–
O=C(Nc1cc(F)cc(F)c1)c1cc(=O)[nH]c2cc(O)ccc12	> 20	> 20	–
O=C(Nc1cccc(F)c1)c1cc(=O)[nH]c2cc(-c3ccccc3F)ccc12	> 20	> 20	–

— ChEMBL document CHEMBL4152308, “Synthesis and biological evaluation of novel 2-oxo-1,2-dihydroquinoline-4-carboxamide derivatives for the treatment of esophageal squamous cell carcinoma” (Eur J Med Chem, 2018)
